Bioassay records from PubChem.
Only some compounds are listed: those with a hit (about 10% of all), similar ones and a draw of the others.
L major viab: Leishmania major promastigote growth inhibition | Leishmania major promastigotes, resazurin fluorescence viability | inhibition, % at 10 µM | 200,000 compounds, 9% hits | AID 1063; in the data active means inhibition above about 50%;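 further: promastigotes grown with compound for 44 hours at 28 °C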
PMI act hi M6P: activators of human phosphomannose isomerase at near-saturating mannose 6-phosphate | P34949 | coupled PMI enzyme assay, resazurin fluorescence, 20 min; stronger effect = higher value; 1 = untreated enzyme, 0 = substrate-free blank | activation factor at 20 µM | 190,000 compounds, 0.34% hits | AID 1216;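 active means activation factor of 2 or more at 20 µM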
Target sequence (P34949 whole entry, looked up): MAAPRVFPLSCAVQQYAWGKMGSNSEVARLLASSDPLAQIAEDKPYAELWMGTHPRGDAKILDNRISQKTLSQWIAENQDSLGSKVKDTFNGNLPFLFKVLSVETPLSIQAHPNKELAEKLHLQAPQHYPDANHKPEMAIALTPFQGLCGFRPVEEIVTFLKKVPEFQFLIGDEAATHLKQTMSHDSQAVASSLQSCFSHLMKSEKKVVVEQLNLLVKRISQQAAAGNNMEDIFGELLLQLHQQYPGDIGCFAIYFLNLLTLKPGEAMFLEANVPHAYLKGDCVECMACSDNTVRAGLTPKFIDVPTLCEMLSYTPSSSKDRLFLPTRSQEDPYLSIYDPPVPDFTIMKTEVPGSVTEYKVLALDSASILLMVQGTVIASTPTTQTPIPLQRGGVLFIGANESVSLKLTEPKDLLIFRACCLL
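Test system – human PMI in coupled enzyme assay · Timing – 20 min incubation at room temperature · Detection – Diaphorase-driven resazurin-to-resorufin fluorescence, excitation 544, emission 590 nm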
WT yeast gro inh: growth inhibition of WT yeast, mitochondrial fusion screen | mitochondrial fusion phenotypic screen, WT strain | inhibition, % at 10 µM | 190,000 compounds, 2.1% hits | AID 1362; in the data active means inhibition above about 58%; tested in S. cerevisiae
PMI activator: activators of human phosphomannose isomerase; activation factor at 20 µM; purified human PMI, coupled resazurin fluorescence, 20 min; stronger effect = higher value; 1 = vehicle control, 0 substrate-free wells; 190,000 compounds, 0.005% hits; P34949; AID 1214;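 active means activation factor of 2 or more at 20 µM, relative to plate controls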
Diaph act CS: counter-screen for diaphorase-based assays: diaphorase activators and chemical reducers | AID 1229 | Diaphorase/resazurin coupled assay, resorufin fluorescence, 16 min; stronger effect = higher value; 1 = vehicle wells, 0 = NADH-free wells | activation factor at 20 µM | 190,000 compounds, 0.005% hits;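 active means diaphorase activity raised at least twofold by the compound at 20 µM; inactive means activation factor below 2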
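Assay system: Purified diaphorase enzyme from Clostridium kluyveri | Amount: Enzyme 0.07 U/mL final | Dosing: Compound 20 µM once, DMSO 1% | Timing: 16 min reaction at room temperature | Detection: Fluorescence, excitation 544 nm and emission 590 nm | Evaluation: Higher resorufin formation from activation or reduction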
A number is an active result.

For COc1cc(-c2nc(S(=O)(=O)c3ccc(C)cc3)c(N3CCOCC3)o2)cc(OC)c1OC the results were L major viab inactive, PMI act hi M6P inactive, WT yeast gro inh inactive, PMI activator inactive and Diaph act CS inactive.
Screening CC(=O)Nc1ccc(NC(=O)C2CCCN2/C=C/C(=O)C(F)(F)F)cc1 (stereo not drawn) returned L major viab inactive, PMI act hi M6P inactive, WT yeast gro inh inactive, PMI activator inactive and Diaph act CS inactive.
Screening O=C(Nc1cccs1)Nc1c(F)c(F)cc(F)c1F returned L major viab inactive, PMI act hi M6P inactive, WT yeast gro inh inactive, PMI activator inactive and Diaph act CS inactive.
`O=C(Cc1ccc(Cl)cc1)NNS(=O)(=O)c1ccc([N+](=O)[O-])cc1` gave L major viab 68.3, PMI act hi M6P inactive, WT yeast gro inh inactive, PMI activator inactive and Diaph act CS inactive.
COc1ccccc1NC(=S)N(Cc1ccccn1)Cc1ccccc1Cl was read as L major viab inactive, PMI act hi M6P inactive, WT yeast gro inh 67, PMI activator inactive and Diaph act CS inactive.
`O=C(Cc1c(F)cccc1Cl)Nc1ccc(S(=O)(=O)NCC2CCCO2)cc1` (stereo not drawn) gave L major viab inactive, PMI act hi M6P inactive, WT yeast gro inh inactive, PMI activator inactive and Diaph act CS inactive.
For Cc1ccc(CN(Cc2ccco2)C(=S)NCC(=O)NCc2cccnc2)cc1 the results were L major viab inactive, PMI act hi M6P inactive, WT yeast gro inh inactive, PMI activator inactive and Diaph act CS inactive.
`O=S(=O)(Nc1cccc2ncccc12)c1cccs1` gave L major viab 100, PMI act hi M6P inactive, WT yeast gro inh 59, PMI activator inactive and Diaph act CS inactive.
`C=C(CCC(=O)c1ccccc1)C(=O)c1ccccc1` gave L major viab 100, PMI act hi M6P inactive, WT yeast gro inh inactive, PMI activator inactive and Diaph act CS inactive.
Cc1ccc(C(=O)N2CCN(c3ccc([N+](=O)[O-])c(NCc4cccnc4)c3)CC2)cc1 was read as L major viab 56.6, PMI act hi M6P inactive, WT yeast gro inh inactive, PMI activator inactive and Diaph act CS inactive.
For CCOC(=O)Nc1ccc(Cc2ccncc2)cc1 the results were L major viab inactive, PMI act hi M6P inactive, WT yeast gro inh inactive, PMI activator inactive and Diaph act CS inactive.
`O=C1C=CCC(/C=C/c2ccccc2)O1` (stereo not drawn) gave L major viab inactive, PMI act hi M6P inactive, WT yeast gro inh inactive, PMI activator inactive and Diaph act CS inactive.
For CS(=O)(=O)N1CCc2cc(-c3csc(NC(=O)C(c4ccccc4)c4ccccc4)n3)ccc21 the results were L major viab 94, PMI act hi M6P inactive, WT yeast gro inh inactive, PMI activator inactive and Diaph act CS inactive.
Cc1ccccc1-n1nnnc1SCc1cc(=O)n2ccsc2n1 was read as L major viab inactive, PMI act hi M6P inactive, WT yeast gro inh inactive, PMI activator inactive and Diaph act CS inactive.
`CCCOc1ccc([N+](=O)[O-])cc1C1NC(=S)NC(c2ccccc2)=C1C(=O)OCC` (stereo not drawn) gave L major viab 100, PMI act hi M6P inactive, WT yeast gro inh inactive, PMI activator inactive and Diaph act CS inactive.
Screening COc1cc(/C=C/C(=O)OCC(=O)Nc2cc(C(F)(F)F)ccc2N2CCOCC2)ccc1O returned L major viab inactive, PMI act hi M6P inactive, WT yeast gro inh inactive, PMI activator inactive and Diaph act CS inactive.
COC(=O)c1ccc(-c2ncc[nH]2)cc1 was read as L major viab inactive, PMI act hi M6P inactive, WT yeast gro inh inactive, PMI activator inactive and Diaph act CS inactive.
Screening O=C(Nc1ncc(Cc2ccccc2Cl)s1)C1=NCCN1 returned L major viab 73, PMI act hi M6P inactive, WT yeast gro inh 73, PMI activator inactive and Diaph act CS inactive.
CO/C=C\C=C/c1nnn(-c2ccc(Cl)cc2)n1 was read as L major viab inactive, PMI act hi M6P inactive, WT yeast gro inh inactive, PMI activator inactive and Diaph act CS inactive.
Screening COC(=O)CSc1nc(C)cc(N2CCOCC2)n1 returned L major viab inactive, PMI act hi M6P inactive, WT yeast gro inh inactive, PMI activator inactive and Diaph act CS inactive.
Cc1ccc(OCc2nnc(SCC(=O)c3ccccc3)n2-c2ccccc2)cc1 was read as L major viab 99.8, PMI act hi M6P inactive, WT yeast gro inh inactive, PMI activator inactive and Diaph act CS inactive.
`N#Cc1nc(-c2ccc(OCc3ccccc3Cl)cc2)oc1NCCCn1ccnc1` gave L major viab 99.3, PMI act hi M6P inactive, WT yeast gro inh inactive, PMI activator inactive and Diaph act CS inactive.
`O=C(Nc1nccs1)c1cc(-c2ccccc2)nc2ccccc12` gave L major viab 89.8, PMI act hi M6P inactive, WT yeast gro inh inactive, PMI activator inactive and Diaph act CS inactive.
`CCOc1ccccc1CN1C(=O)c2ccccc2C1C(=O)NCC1CCCO1` (stereo not drawn) gave L major viab inactive, PMI act hi M6P inactive, WT yeast gro inh inactive, PMI activator inactive and Diaph act CS inactive.
For CCN(CC)c1ccc(Nc2nc(N3CCOCC3)c3ccccc3n2)cc1 the results were L major viab 97, PMI act hi M6P inactive, WT yeast gro inh inactive, PMI activator inactive and Diaph act CS inactive.
Screening N#Cc1c2c(c(-c3ccccc3Cl)[nH]c1=S)CCCC2 returned L major viab inactive, PMI act hi M6P 2.4, WT yeast gro inh inactive, PMI activator inactive and Diaph act CS inactive.
Fc1ccc(NC(=S)Nc2ccccc2OC(F)F)cc1Cl was read as L major viab inactive, PMI act hi M6P inactive, WT yeast gro inh 62, PMI activator inactive and Diaph act CS inactive.
COc1cc(/C=C2\SC(=O)N(c3cccc(Cl)c3)C2=O)cc([N+](=O)[O-])c1O was read as L major viab inactive, PMI act hi M6P inactive, WT yeast gro inh inactive, PMI activator inactive and Diaph act CS inactive.
COCCn1cnnc1SCC(=O)Nc1ccc(Br)cc1F was read as L major viab inactive, PMI act hi M6P inactive, WT yeast gro inh inactive, PMI activator inactive and Diaph act CS inactive.
For CCOC(=O)/C=C1\SCC(=O)N1CC(=O)NC(c1ccccc1)c1ccccc1 the results were L major viab 77.3, PMI act hi M6P inactive, WT yeast gro inh inactive, PMI activator inactive and Diaph act CS inactive.
COc1ccc(C(=O)N2CCCC(CCC(=O)NCc3ccc(F)c(F)c3)C2)o1 (stereo not drawn) was read as L major viab inactive, PMI act hi M6P inactive, WT yeast gro inh inactive, PMI activator inactive and Diaph act CS inactive.
Screening Cn1c(=O)c2c(nc(NCCCN3CCOCC3)n2Cc2ccc(Cl)c(Cl)c2)n(C)c1=O returned L major viab 99.1.
